From ChEMBL document CHEMBL3739264, “Synthesis and bio-evaluation of novel quinolino-stilbene derivatives as potential anticancer agents” (Bioorg Med Chem, 2015)
Active and inactive are the calls of the source. The rule behind the calls is not given here.

Key:
[1] = Cell cycle arrest in human MCF10A cells assessed as accumulation at G2/M phase at 6 uM after 24 hrs by flow cytometry analysis relative to control; assay type: functional, cell-based; conditions: MCF-10A
Summary of the method: (§1)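 About 1 × 10^6 cells per plate seeded overnight, then treated with compound and harvested at set times. Cells fixed in 75% ethanol at -20°C for 12-24 h and stained 1 h with 100 µg/ml PI, 100 µg/ml RNase A and 0.3% NP-40 in PBS. DNA content measured by flow cytometry; phase fractions compared with sham-treated cells.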

[2] = Antiproliferative activity against human 184B5 cells after 72 hrs by SRB assay; assay type: cell-based; conditions: 184B5, 72 h
Summary of the method: (§2)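 Cells seeded at 4,000-5,000/well for 16 h, then exposed 72 h to serial dilutions of compound in DMSO; sham DMSO as 100% and TCA-treated wells as 0%. Fixed in 10% TCA at 4°C for 1 h, stained with 0.4% SRB for 30 min, dye solubilised in 10 mmol Tris pH 10.5, read at 540 nm. IC50 from sigmoidal dose-response curves; two biological replicates, four technical each.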

HeLa [3] = assay: Cell cycle arrest in human HeLa cells assessed as accumulation at G2/M phase at 6 uM after 72 hrs by flow cytometry analysis relative to control; assay type: functional; summary of the method: as §1
MDA-MB-231 [4] = assay: Cell cycle arrest in human MDA-MB-231 cells assessed as accumulation at G2/M phase at 6 uM after 72 hrs by flow cytometry analysis relative to control; assay type: functional; summary of the method: as §1
[5] = Cell cycle arrest in human MCF10A cells assessed as accumulation at S phase at 6 uM after 24 hrs by flow cytometry analysis relative to control; assay type: functional, cell-based; conditions: MCF-10A; summary of the method: as §1
MDA-MB-231 [6] = assay: Cell cycle arrest in human MDA-MB-231 cells assessed as accumulation at S phase at 6 uM after 12 hrs by flow cytometry analysis relative to control; assay type: functional; summary of the method: as §1
MCF7 = assay: Antiproliferative activity against human MCF7 cells after 72 hrs by SRB assay; assay type: functional, cell-based; conditions: MCF7, 72 h
Summary of the method: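 Cells seeded at 4,000-5,000/well for 16 h, then exposed 72 h to serial dilutions of compound in DMSO; sham DMSO as 100% and TCA-treated wells as 0%. IC50 from sigmoidal dose-response curves; two biological replicates, four technical each.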

HeLa [7] = assay: Induction of apoptosis in human HeLa cells assessed as increase of PARP cleavage at 6 uM after 48 hrs by Western blot analysis; assay type: functional, cell-based
Summary of the method: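 HeLa cells were sham-treated or given 6 µM and collected at set times. Lysed on ice in Tris pH 7.4/NaCl/EDTA/1% Triton X-100 with PMSF and protease inhibitors. 30-40 µg protein run on 8 or 10% gels, blotted to PVDF, probed overnight at 4°C and detected by ECL. Band levels normalized to GAPDH.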

MDA-MB-231 [8] = assay: Cell cycle arrest in human MDA-MB-231 cells assessed as accumulation at S phase at 6 uM after 72 hrs by flow cytometry analysis relative to control; assay type: functional; summary of the method: as §1
MDA-MB-231 [9] = assay: Cell cycle arrest in human MDA-MB-231 cells assessed as accumulation at sub-G1 phase at 6 uM after 48 hrs by flow cytometry analysis relative to control; assay type: functional
Summary of the method: (§3)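 Cells seeded overnight at about 1 × 10^6 per plate, treated next morning, and harvested at set times. Fixed in 75% ethanol at -20°C for 12-24 h, then stained 1 h in PBS with 0.3% NP-40, 100 µg/ml RNase A and 100 µg/ml propidium iodide. Phase distribution read from DNA content by flow cytometry against sham-treated cells.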

[10] = Cell cycle arrest in human MCF10A cells assessed as accumulation at G2/M phase at 6 uM after 48 hrs by flow cytometry analysis relative to control; assay type: functional, cell-based; conditions: MCF-10A; summary of the method: as §1
[11] = Cell cycle arrest in human MCF10A cells assessed as accumulation at G0-G1 phase at 6 uM after 24 hrs by flow cytometry analysis relative to control; assay type: functional, cell-based; conditions: MCF-10A; summary of the method: as §1
MDA-MB-468 = assay: Antiproliferative activity against human MDA-MB-468 cells after 72 hrs by SRB assay; assay type: functional, cell-based; conditions: MDA-MB-468, 72 h; summary of the method: as §2
HeLa [12] = assay: Cell cycle arrest in human HeLa cells assessed as accumulation at G0-G1 phase at 6 uM after 48 hrs by flow cytometry analysis relative to control; assay type: functional; summary of the method: as §1
[13] = Cell cycle arrest in human MCF10A cells assessed as accumulation at G2/M phase at 6 uM after 12 hrs by flow cytometry analysis relative to control; assay type: functional, cell-based; conditions: MCF-10A; summary of the method: as §1
Tubulin (Homo sapiens) = Tubulin (Homo sapiens) (UniProt P68371+Q9H4B7+P0DPH7+P68366+Q13509+Q71U36+P04350+Q3ZCM7+P07437+P68363+Q9BQE3+Q6PEY2+Q13885+Q9BVA1+Q9BUF5); assay: Inhibition of tubulin (unknown origin) polymerization at 6 to 12 uM measured every 1 min for 1 hr by automated plate reader analysis; assay type: protein-complex assay
Summary of the method: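 Cell-free assay: 4 mg/ml tubulin in 80 mM PIPES, 2 mM MgCl2, 0.5 mM EGTA, 1 mM GTP, 10% glycerol, pH 6.9, added to wells with ligand pre-warmed 2-3 min at 37°C. A340 read every min for 1 h.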

HeLa [14] = assay: Cell cycle arrest in human HeLa cells assessed as accumulation at S phase at 6 uM after 48 hrs by flow cytometry analysis relative to control; assay type: functional; summary of the method: as §1
HeLa [15] = assay: Cell cycle arrest in human HeLa cells assessed as accumulation at G0-G1 phase at 6 uM after 72 hrs by flow cytometry analysis relative to control; assay type: functional; summary of the method: as §1
[16] = Cell cycle arrest in human MCF10A cells assessed as accumulation at sub-G1 phase at 6 uM after 24 hrs by flow cytometry analysis relative to control; assay type: functional, cell-based; conditions: MCF-10A; summary of the method: as §1
[17] = Cell cycle arrest in human MCF10A cells assessed as accumulation at G0-G1 phase at 6 uM after 48 hrs by flow cytometry analysis relative to control; assay type: functional, cell-based; conditions: MCF-10A; summary of the method: as §1
[18] = Cell cycle arrest in human MCF10A cells assessed as accumulation at S phase at 6 uM after 12 hrs by flow cytometry analysis relative to control; assay type: functional, cell-based; conditions: MCF-10A; summary of the method: as §1
MDA-MB-231 [19] = assay: Cell cycle arrest in human MDA-MB-231 cells assessed as accumulation at sub-G1 phase at 6 uM after 12 hrs by flow cytometry analysis relative to control; assay type: functional; summary of the method: as §3
HeLa [20] = assay: Cell cycle arrest in human HeLa cells assessed as accumulation at G0-G1 phase at 6 uM after 12 hrs by flow cytometry analysis relative to control; assay type: functional; summary of the method: as §1
HeLa [21] = assay: Induction of apoptosis in human HeLa cells assessed as membrane blebbing at 6 uM after 48 hrs by time lapse microscopy analysis; assay type: functional, cell-based
Summary of the method: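 Treated HeLa cells were followed by time-lapse microscopy, with images taken at set time points.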

MDA-MB-231 [22] = assay: Cell cycle arrest in human MDA-MB-231 cells assessed as accumulation at S phase at 6 uM after 24 hrs by flow cytometry analysis relative to control; assay type: functional; summary of the method: as §1
MDA-MB-231 [23] = assay: Cell cycle arrest in human MDA-MB-231 cells assessed as accumulation at G0-G1 phase at 6 uM after 12 hrs by flow cytometry analysis relative to control; assay type: functional; summary of the method: as §1
MDA-MB-231 [24] = assay: Cell cycle arrest in human MDA-MB-231 cells assessed as accumulation at sub-G1 phase at 6 uM after 24 hrs by flow cytometry analysis relative to control; assay type: functional; summary of the method: as §3

Work on `FC(F)(F)c1cccc(/C=C\c2cc3ccccc3nc2Cl)c1` yielded an Activity [1] of 8.3%, an IC50 [2] of 6.15 µM and an Activity (HeLa [3]) of 12.1%. The Activity (MDA-MB-231 [4]) was 14.4%, the Activity [5] was 34.3% and the Activity (MDA-MB-231 [6]) was 18.2%. For the same compound, the IC50 (MCF7) was 3.53 µM, the Activity (HeLa [7]) was “Active” and the Activity (MDA-MB-231 [8]) was 14.2%. It also gave an Activity (MDA-MB-231 [9]) of 23.8%, an Activity [10] of 6.2% and an Activity [11] of 49.2%. For the same compound, the IC50 (MDA-MB-468) was 3.7 µM, the Activity (HeLa [12]) was 20.8% and the Activity [13] was 11.4%. For the same compound, the inhibition (Tubulin (Homo sapiens)) was “Active”, the Activity (HeLa [14]) was 12.9% and the Activity (HeLa [15]) was 22.9%. The Activity [16] was 7.3%, the Activity [17] was 63.6% and the Activity [18] was 52.9%. For the same compound, the Activity (MDA-MB-231 [19]) was 8.5%, the Activity (HeLa [20]) was 8% and the Activity (HeLa [21]) was “Active”. The Activity (MDA-MB-231 [22]) was 10.8%, the Activity (MDA-MB-231 [23]) was 22.2% and the Activity (MDA-MB-231 [24]) was 12.8%.
